Screening results from PubChem BioAssay.
NPY Y2 blocker: NPY-Y2 receptor antagonists, primary screen, cell-based; actives 0.99% (n = 140,000); inhibition, % at 2.7 µM; AID 793, 2007; NPY-Y2 expressing cells, antagonist mode; in the data active means inhibition above about 17%;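 further: 0% = vehicle with agonist challenge and 100% = reference antagonist with challenge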
S1P4 antagonist: S1P4 receptor antagonists, primary screen, cell-based; actives 0.26% (n = 220,000); Sphingosine 1-phosphate receptor 4 (Homo sapiens), O95977; inhibition, % at 4.98 µM; S1P4-expressing cells, antagonist mode, reporter read-out; in the data active means inhibition above about 29%;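 further: 0% = wells stimulated with agonist and 100% = vehicle wells without agonist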
NPY-Y1 antag: NPY-Y1 receptor antagonists, primary screen, cell-based; Neuropeptide Y receptor type 1 (Homo sapiens), P25929; HEK293-CNG Y1 cells, membrane potential fluorescence; NPY at EC95, then isoproterenol; inhibition, % at 3.6 µM; AID 1040, 2008; actives 1% (n = 200,000);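 active means inhibition above the campaign mean inhibition of all tested compounds plus 3 SD, cut at about 20% in these data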;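 further: 0% = DMSO wells given NPY plus isoproterenol and 100% = isoproterenol alone without NPY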
Target sequence (P25929 whole entry, looked up): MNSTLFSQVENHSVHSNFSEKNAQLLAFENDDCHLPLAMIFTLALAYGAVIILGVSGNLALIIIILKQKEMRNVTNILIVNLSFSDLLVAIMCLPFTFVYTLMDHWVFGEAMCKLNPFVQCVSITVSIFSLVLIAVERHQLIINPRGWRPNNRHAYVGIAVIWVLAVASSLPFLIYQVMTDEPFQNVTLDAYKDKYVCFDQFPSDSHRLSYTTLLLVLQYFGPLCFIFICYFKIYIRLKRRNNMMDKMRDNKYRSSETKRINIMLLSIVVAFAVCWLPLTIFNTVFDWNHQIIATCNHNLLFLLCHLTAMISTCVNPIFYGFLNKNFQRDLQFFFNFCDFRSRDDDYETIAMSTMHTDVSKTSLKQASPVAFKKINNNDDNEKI
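Material: Y1- and CNG-channel-expressing HEK293 cells / Probe or stimulus: NPY 25 nM then isoproterenol 1 µM plus Ro 20-1724 25 µM / Doses: 3.6 µM single dose, DMSO 0.4% / Schedule: compound incubation 1 h at room temperature, readout 45 min post-stimulation / Signal: membrane potential fluorescence / Benchmarks: isoproterenol-only wells as full block versus NPY-plus-isoproterenol wells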
NPY2 pot ag: NPY-Y2 potentiators or agonists, primary screen, cell-based; actives 0.45% (n = 220,000); activation, % at 3.6 µM; cells expressing NPY-Y2, potentiator/agonist read-out; AID 1359, 2008; in the data active means activation above about 27%;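 further: cells stimulated with NPY near EC25 plus isoproterenol at EC100; 0% = vehicle plus submaximal agonist and 100% = vehicle plus saturating agonist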
NPY-Y1 PAM-ag: NPY-Y1 receptor potentiators or agonists, primary screen, cell-based; actives 0.37% (n = 220,000); AID 1304, 2008; activation, % at 3.6 µM; NPY-Y1 expressing cells, potentiator/agonist activation; Neuropeptide Y receptor type 1 (Homo sapiens), P25929; in the data active means activation above about 33%, passing the limit was not always enough;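 further: cells stimulated with NPY at EC10 then isoproterenol at EC100; 0% = low agonist plus stimulus and 100% = saturating agonist plus stimulus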
S1P4 agonist: S1P4 receptor agonists, primary screen, cell-based; Sphingosine 1-phosphate receptor 4 (Homo sapiens), O95977; S1P4-expressing cell line, agonist reporter assay; activation, % at 4.98 µM; actives 0.35% (n = 220,000); AID 1509, 2009; in the data active means activation above about 11%;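 further: 0% = DMSO vehicle and 100% = reference agonist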
* marks the source's active call; other numbers are inactive results; . = no result shown. This is a sample that favours compounds with a hit; in the whole collection about 2.4% have one here.

SMILES | NPY Y2 blocker | S1P4 antagonist | NPY-Y1 antag | NPY2 pot ag | NPY-Y1 PAM-ag | S1P4 agonist
CCOC(=O)c1[nH]c(C)c(C(=O)N2CCN(c3ccccc3)CC2)c1C | 4.9 | -3.8 | 2.6 | -4.0 | -25.2 | 2.3
Cc1c(NS(=O)(=O)c2ccc3c(c2)OCCO3)cccc1-c1nc2cccnc2s1 | 1.7 | 2.2 | -0.6 | 12.0 | 21.0 | -1.2
COCCNC(=O)CSc1nc2cc3c(cc2c(=O)n1Cc1ccco1)OCO3 | 0.3 | -1.6 | -0.7 | -27.4 | -1.9 | -1.4
Cc1ccc(N=Nc2c(O)n(CN3CCOCC3)c3ccccc23)cc1 | -0.5 | -17.3 | 3.4 | -7.8 | -9.5 | -0.2
CCN(CC)c1nc2ccccc2c(N)c1-c1ccccc1 | 23.5* | 4.8 | 29.4* | -13.7 | -9.8 | 1.2
COc1ccc(S(=O)(=O)NC(C)(C)C)cc1-c1nnc2c3ccccc3c(C)nn12 | 35.6* | 6.6 | 30.3* | -27.6 | -45.7 | -0.7
O=[N+]([O-])c1ccc(-c2nc(-c3cccs3)c(-c3cccs3)[nH]2)cc1 | -6.4 | -26.9 | -16.9 | 45.4* | 44.2* | 1.4
COc1ccc(CC(=O)O/N=C(\N)c2cccc([N+](=O)[O-])c2)cc1 | 2.3 | 0.5 | 4.7 | -1.2 | -16.4 | 1.6
COCCCn1c(SCC(=O)Nc2ccc(C(=O)OC)cc2)nc2ccccc2c1=O | 4.5 | 6.0 | -4.0 | -1.9 | 24.6 | 1.6
O=C(O)CCC(=O)Nc1ccccc1N1CCOCC1 | -0.8 | -3.0 | -5.4 | 2.0 | 1.1 | -1.4
O=C(O)c1ccc(Cn2cc(Cl)cn2)cc1 | 1.9 | 0.5 | 3.9 | 11.6 | -5.9 | 0.9
O=C(Nc1ccc(C#Cc2ccccc2)cc1)C1CC1 | -3.1 | -12.7 | -5.7 | 38.4* | 78.4* | -5.1
CC(C)(C)NCC(O)CON=C1c2ccccc2-c2ccccc21 (configuration not stated) | . | -8.3 | -4.5 | 99.8* | 104.4* | -3.7
CCOCCCNCc1ccc(Cl)cc1 | 0.8 | -41.5 | -0.3 | -13.2 | -25.8 | 1.1
Cc1ccc(O)c(C2=NCCNC(C(F)(F)F)=C2)c1 | 0.8 | 7.0 | -2.0 | 1.1 | 19.5 | -2.5
CCCOCCOC(=O)c1[nH]c2c(c1C)C(=O)CC(c1cc(OC)ccc1OC)C2 (configuration not stated) | 30.9* | -3.8 | 34.5* | -3.5 | -32.8 | 1.2
Clc1ccccc1-c1ccc(CN2CCN(c3ccccc3)CC2)o1 | 27.7* | 2.2 | 22.7* | -25.9 | -57.8 | -4.0
O=C(Cn1cc(C(F)(F)F)cc(Cl)c1=O)Nc1cccc(Cl)c1 | -4.1 | -14.6 | 3.7 | 1.7 | -12.5 | -0.1
N#Cc1c(N(CCO)CCO)nc(N)c2c(N)nc3c(c12)CC(=O)N3Cc1cccs1 | . | 1.1 | . | 2.5 | -6.3 | 0.5
Nc1c2ccccc2nc2ccccc12 | . | -88.4 | . | 51.4* | 63.5* | 3.1
Cn1cc(C(=O)NCc2ccc(F)cc2)cn1 | . | -26.7 | 1.5 | 10.2 | 14.4 | 0.8
Cc1ccc(C2(c3ccc(C)cc3)CC2C(=O)Nc2ccc([N+](=O)[O-])cc2O)cc1 (configuration not stated) | -3.4 | 0.2 | -4.7 | 45.2* | 12.1 | 1.5
Cc1ccc(-c2nc(C#N)c(NCc3cccc4c3OCO4)o2)cc1 | 21.5* | 3.4 | 28.4* | -30.8 | -20.1 | 5.1
Cc1nc2sccn2c(=O)c1CCN1CCC(=C(c2ccccc2)c2ccc(F)cc2)CC1 | 44.2* | -20.8 | 39.8* | -8.2 | -92.0 | 2.2
CCOC(=O)C1CCCN(C(=O)c2cnn3c(C(F)(F)F)cc(-c4ccccc4)nc23)C1 (configuration not stated) | 18.8* | -15.3 | 22.5* | -23.9 | -53.2 | -2.6
SMILES | NPY Y2 blocker | S1P4 antagonist | NPY-Y1 antag | NPY2 pot ag | NPY-Y1 PAM-ag | S1P4 agonist
c1ccc2c(c1)OC(CCCN1CCCCC1)c1ccccc1S2 (configuration not stated) | 17.4* | 23.2 | 40.3* | -21.1 | -66.2 | 0.6
O=C1CCC(c2ccccc2)=NN1 | . | -4.0 | -2.7 | -15.7 | 6.1 | -3.0
COc1ccc2c(c1OC)C(=O)N(C(C)C(=O)O)C2=O (configuration not stated) | 9.8 | -3.8 | 16.3 | -17.1 | -50.9 | 0.8
COc1ccc(S(=O)(=O)N2CCN(CCO)CC2)cc1-c1nnc2c3ccccc3c(C)nn12 | 9.9 | 2.3 | 0.2 | -2.1 | -3.4 | -1.0
COc1ccc(Br)cc1CNC(=O)CCCc1cn(C)c2ccccc12 | 4.9 | -7.8 | -3.4 | -2.2 | -0.4 | 1.8
COC(=O)c1ccccc1NC(=O)CN1C(=O)C2CCCN2c2ncc(Cl)cc21 (configuration not stated) | 7.4 | -18.5 | 6.5 | 4.6 | -12.4 | 1.4
Cc1ccc(C(=O)C[n+]2cc(-c3ccc(C)cc3)n3c2CCCCC3)cc1 | 31.6* | 3.2 | 79.1* | -10.3 | -34.8 | 0.5
COc1ccc(S(=O)(=O)N2c3ccccc3OCC2c2ccccc2)cc1 (configuration not stated) | 7.2 | -9.0 | 0.8 | -8.1 | 4.4 | -1.0
CCN(CCN(C)C)C(=O)c1ccc2c(c1NCCO)C(=O)c1ccccc1C2=O | . | -12.8 | -10.9 | 40.0* | 47.2* | -1.5
CCOc1cc(/C=N/NC(=O)c2ccc(CN3CCOCC3)cc2)ccc1OCc1ccccc1 | 3.0 | -25.7 | -3.9 | 3.2 | -7.0 | 0.5
O=C(c1nc2ccccn2c1CN1CCN(c2ccccc2O)CC1)N1CCCC1 | . | 2.5 | -1.9 | 19.2 | 2.7 | 3.1
CC1CCN(C2=C(NS(=O)(=O)c3ccccc3)C(=O)c3ccccc3C2=O)CC1 | . | -8.3 | . | 77.5* | 95.4* | 0.0
COc1ccc(Cl)cc1N(CC(=O)Nc1ccc2c(c1)OCO2)S(C)(=O)=O | 5.8 | 4.3 | -2.6 | 24.4 | 18.0 | -0.1
O=c1[nH]cnc2c1ncn2[C@@H]1O[C@H](CO)[C@@H](O)[C@H]1O | 1.1 | -12.1 | -1.9 | 4.6 | -9.6 | 23.9*
CCn1c(COc2ccc(Cl)cc2)nnc1SC1CCc2ccccc2C1=O (configuration not stated) | 5.6 | -23.5 | 3.9 | 0.9 | -5.0 | 2.6
CCOC(=O)c1cc(-c2ccc(OC)cc2)nc2c1c(C)nn2CCC#N | 19.8* | 13.4 | 25.6* | -17.0 | -22.1 | -0.7
COC(=O)C1=C(Nc2ccc(C)cc2)C=C(C)C(C(=O)OC)C1c1ccc(OC)cc1 (configuration not stated) | 23.1* | 1.7 | 29.5* | -20.2 | -54.9 | 1.2
CC1(C)OC2C(O1)[C@@H](CO)O[C@H]2n1cnc2c(N)ncnc21 (some centres not stated) | . | -3.1 | . | -11.1 | -7.0 | 0.9
